Experimental data gathered from unrelated publications.
Compare with care: the assays were run in different laboratories.
EGFR: Epidermal growth factor receptor (EGFR, Homo sapiens, UniProt P00533)
EGFR L858R/T790M: Epidermal growth factor receptor (EGFR, Homo sapiens, UniProt P00533, L858R/T790M)

| Structure (SMILES) | target | test | setting | quantity | result |
| --- | --- | --- | --- | --- | --- |
| C[C@H](C(=O)N[C@H]1COc2ccccc2[C@@H]1S(C)(=O)=O)c1ccc(F)cc1 | EGFR | enzyme activity, inhibitor | 10 µM | inhibition | 1% |
| Cc1nn(C)cc1-c1nc2c(N3CCN(Cc4ccc(Cl)cc4)CC3)c(Cl)cnc2[nH]1 | Epidermal growth factor receptor (EGFR, Homo sapiens, UniProt P00533, T790M) | binding, competition with immobilised ligand | 1 µM | remaining binding | 82% |
| c1ccc(C(NCCNC(c2ccccc2)c2ccccc2)c2ccccc2)cc1 | EGFR | enzyme activity, inhibitor | 10 µM | inhibition | -8% |
| CC(C)[C@@H]1NC(=O)[C@H](C)NC(=O)[C@H](C)NC(=O)[C@H](Cc2ccc(O)cc2)NC(=O)[C@H](Cc2ccc(O)cc2)NC(=O)[C@H](Cc2ccccc2)NC(=O)[C@@H](Cc2ccc(O)cc2)NC(=O)CSC[C@@H](C(=O)NCC(N)=O)NC(=O)[C@H](C)NC(=O)[C@H](CCCNC(=N)N)NC(=O)[C@H](CCCNC(=N)N)NC(=O)[C@H](Cc2ccc(O)cc2)NC(=O)[C@H](C(C)C)NC(=O)[C@H](C(C)C)NC(=O)[C@H](CC(N)=O)NC1=O | EGFR | binding, SPR |  | kon | 38800 M⁻¹ s⁻¹ |
| COc1ccc2c(c1)/C(=C/c1cnc[nH]1)C(=O)N2 | EGFR | cell-free assay | 0.5 µM | remaining signal | 99.4% |
| COc1ncccc1-c1cnn2ccc(N3CCN(C(=O)OC(C)C)CC3)nc12 | EGFR | binding, competition with immobilised ligand | 1 µM | remaining binding | 89% |
| C#Cc1n[nH]c2c(-c3cn([C@@H](C)c4ccccn4)c(=O)[nH]c3=O)cc(F)cc12 | EGFR L858R/T790M | enzyme activity, inhibitor | 0.1 µM | inhibition | -3.6% |
| Nc1ncc(-c2nc(N3CCOCC3)nc(N3CCOCC3)n2)c(C(F)F)n1 | Epidermal growth factor receptor (EGFR, Homo sapiens, UniProt P00533, L861Q) | cell-free assay, competition with immobilised ligand | 10 µM | remaining binding | 77% |
| Cn1cc(-c2cc(F)cc(N3CCn4c(cc5c4CCCC5)C3=O)c2CO)cc(Nc2ccc(N3CCN(C4COC4)CC3)cn2)c1=O | EGFR | enzyme activity, inhibitor | 0.1 µM | inhibition | 7% |
| N#CC1(c2ccccn2)CCN(Cc2cc(C(=O)O)c(=O)n3ccccc23)CC1 | EGFR | cell-free assay, competition with immobilised ligand | 1 µM | remaining binding | 83% |
| CC(C)(C)c1cc(C=C(C#N)C#N)cc(Br)c1O | EGFR | enzyme activity, inhibitor | 0.5 µM | remaining activity | 106% |
| Cn1cncc1[C@](O)(COc1ccc(C#N)cc1-c1ccc(OC(F)(F)F)cc1)c1ccc(C#N)cc1 | Epidermal growth factor receptor (EGFR, Homo sapiens, UniProt P00533, del747-752/P753S) | cell-free assay, competition with immobilised ligand | 1 µM | remaining binding | 76% |
| C#Cc1n[nH]c2c(-c3cn([C@@H](C)c4ccccc4)c(=O)[nH]c3=O)cc(F)cc12 | EGFR L858R/T790M | enzyme activity, inhibitor | 0.1 µM | inhibition | -4.9% |
